# ChEMBL document CHEMBL1772954, “Antifungal, cytotoxic and SAR studies of a series of N-alkyl, N-aryl and N-alkylphenyl-1,4-pyrrolediones and related compounds” (Bioorg Med Chem, 2011)
# Key:
# SF-268 = experiment: Cytotoxicity against human SF268 cells assessed as cell growth after 2 days by sulforhodamine B assay; format: functional; settings: SF-268, 48 h
# Outline: (§1)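 NCI cell lines were run by the Monks method: cells were plated with compounds from DMSO stocks and incubated 2 days at 37 °C in 5% CO2, in duplicate. Cells were fixed with cold TCA, stained with 0.4% SRB, and the bound dye was solubilized in 10 mM tris-base and read at 515 nm. The zero-day control was subtracted, and GI50 was taken from the curves.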
# Aspergillus flavus = experiment: Antifungal activity against Aspergillus flavus ATCC 9170; format: functional
# Outline: (§2)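 Broth microdilution per CLSI M38-A2 in RPMI-1640 with MOPS at pH 7.0. Inoculum 1-5 × 10^3 CFU/mL, with twofold compound dilutions spanning 250-0.24 µg/ml (final DMSO <1%). Plates incubated at 35 °C, moist and dark, and read when the control fungus had grown. MIC is total growth inhibition. MFC comes from subculturing clear wells in duplicate onto SDA.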
# Saccharomyces cerevisiae = experiment: Antifungal activity against Saccharomyces cerevisiae ATCC 9763; format: functional
# Outline: (§3)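 CLSI M27-A3 broth microdilution in RPMI-1640 buffered to pH 7.0 with MOPS. Inoculum 1-5 × 10^3 CFU/mL. Compound twofold dilutions from 250 to 0.24 µg/ml, final DMSO <1%. Incubated at 35 °C in a moist, dark chamber and read at 48 h. MIC is the lowest concentration giving total growth inhibition. For MFC, 5 µL from clear wells was plated in duplicate on SDA; MFC is the lowest concentration with no growth.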
# [1] = test system: Trichophyton mentagrophytes; experiment: Antifungal activity against Trichophyton mentagrophytes ATCC 9972; format: functional
# Outline: (§4)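 Dermatophytes tested by CLSI M38-A2 microdilution in MOPS-buffered RPMI-1640 at pH 7.0. Inoculum 1-5 × 10^3 CFU/mL; compounds 250 to 0.24 µg/ml in twofold steps, final DMSO <1%. Incubated at 28 °C in a moist, dark chamber and read according to control growth. MIC is the lowest concentration with complete inhibition. MFC is the lowest concentration with no growth after duplicate subculture on SDA.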
# Aspergillus fumigatus = experiment: Antifungal activity against Aspergillus fumigatus ATCC 26934; format: functional; outline: as §2
# [2] = Cytotoxicity against human erythrocytes assessed as hemolysis by spectrometric analysis; format: cell-based, Erythrocyte
# Outline: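 Human heparinized red blood cells were washed in PBS at pH 7.0 and suspended at 4% in sterile 5% glucose. Compounds from DMSO stocks were diluted in 5% glucose to final concentrations of 250 to 0.24 µg/ml and incubated with the cells at 37 °C. Released hemoglobin was read at 540 nm. HC50 is the concentration giving 50% lysis relative to the drug-free value.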
# Aspergillus niger = experiment: Antifungal activity against Aspergillus niger ATCC 9029; format: functional; outline: as §2
# Candida tropicalis = experiment: Antifungal activity against Candida tropicalis C 131 2000; format: functional; outline: as §3
# Trichophyton rubrum = experiment: Antifungal activity against Trichophyton rubrum C 113 2000; format: functional; outline: as §4
# MCF7 = experiment: Cytotoxicity against human MCF7 cells assessed as cell growth after 2 days by sulforhodamine B assay; format: functional; settings: MCF7, 48 h; outline: as §1
# NCI-H460 = experiment: Cytotoxicity against human H460 cells assessed as cell growth after 2 days by sulforhodamine B assay; format: functional; settings: NCI-H460, 48 h; outline: as §1
# Cryptococcus neoformans = experiment: Antifungal activity against Cryptococcus neoformans ATCC 32264; format: functional; outline: as §3
# Nannizzia gypsea = experiment: Antifungal activity against Microsporum gypseum C 115 2000; format: functional; outline: as §4
# Candida albicans = experiment: Antifungal activity against Candida albicans ATCC 10213; format: functional; outline: as §3
MIC (Aspergillus flavus) [µg/mL],MIC (Saccharomyces cerevisiae) [µg/mL],MIC [1] [µg/mL],MIC (Aspergillus fumigatus) [µg/mL],MIC (Aspergillus niger) [µg/mL],MIC (Candida tropicalis) [µg/mL],MIC (Trichophyton rubrum) [µg/mL],MIC (Cryptococcus neoformans) [µg/mL],SMILES,GI50 (SF-268) [µg/mL],MFC (Aspergillus flavus) [µg/mL],MFC (Saccharomyces cerevisiae) [µg/mL],MFC [1] [µg/mL],MFC (Aspergillus fumigatus) [µg/mL],HC50 [2] [µg/mL],MFC (Aspergillus niger) [µg/mL],MFC (Candida tropicalis) [µg/mL],MFC (Trichophyton rubrum) [µg/mL],GI50 (MCF7) [µg/mL],GI50 (NCI-H460) [µg/mL],MFC (Cryptococcus neoformans) [µg/mL],further results
62.5,3.9,3.9,62.5,31.2,7.81,3.9,3.9,O=C1C=CC(=O)N1c1ccc(Cl)cc1,> 10,125,7.81,7.81,125,> 250,62.5,15.6,7.81,> 10,> 10,7.81,MFC (Nannizzia gypsea): 7.81 µg/mL; MIC (Nannizzia gypsea): 3.9 µg/mL; MFC (Candida albicans): 62.5 µg/mL; MIC (Candida albicans): 62.5 µg/mL
31.2,3.9,1.95,31.2,31.2,15.6,1.95,3.9,COc1cccc(N2C(=O)C=CC2=O)c1,> 10,62.5,7.81,3.9,62.5,> 250,62.5,62.5,3.9,> 10,> 10,7.81,MFC (Nannizzia gypsea): 7.81 µg/mL; MIC (Nannizzia gypsea): 3.9 µg/mL; MFC (Candida albicans): 62.5 µg/mL; MIC (Candida albicans): 15.6 µg/mL
62.5,31.2,3.9,62.5,31.2,62.5,3.9,15.6,COc1ccc(N2C(=O)C=CC2=O)cc1,> 10,125,62.5,7.81,125,> 250,62.5,125,3.9,> 10,> 10,15.6,MFC (Nannizzia gypsea): 7.81 µg/mL; MIC (Nannizzia gypsea): 3.9 µg/mL; MFC (Candida albicans): 125 µg/mL; MIC (Candida albicans): 62.5 µg/mL
62.5,7.81,1.95,62.5,15.6,15.6,1.95,7.81,Cc1ccccc1N1C(=O)C=CC1=O,> 10,62.5,7.81,3.9,125,> 250,62.5,31.2,3.9,> 10,> 10,7.81,MFC (Nannizzia gypsea): 7.81 µg/mL; MIC (Nannizzia gypsea): 3.9 µg/mL; MFC (Candida albicans): 15.6 µg/mL; MIC (Candida albicans): 15.6 µg/mL
15.6,3.9,1.95,31.2,15.6,15.6,1.95,3.9,Cc1ccc(N2C(=O)C=CC2=O)cc1,> 10,15.6,7.81,7.81,62.5,> 250,31.2,31.2,3.9,> 10,> 10,7.81,MFC (Nannizzia gypsea): 3.9 µg/mL; MIC (Nannizzia gypsea): 1.95 µg/mL; MFC (Candida albicans): 31.2 µg/mL; MIC (Candida albicans): 15.6 µg/mL
15.6,3.9,3.9,15.6,7.81,15.6,3.9,7.81,O=C1C=CC(=O)N1c1ccc(F)cc1,> 10,15.6,7.81,7.81,31.2,> 250,7.81,15.6,7.81,> 10,> 10,15.6,MFC (Nannizzia gypsea): 7.81 µg/mL; MIC (Nannizzia gypsea): 3.9 µg/mL; MFC (Candida albicans): 15.6 µg/mL; MIC (Candida albicans): 15.6 µg/mL
